# Laboratory results reported in paper PMC7867784 (Translational Lung Cancer Research, 2021).
# Tested on: Japanese patients with RET-rearranged NSCLC
# Experiment: ALL-RET phase 1/2 trial: safety
# Type: in vivo, human
# Method in brief: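 Adverse events were graded by NCI CTCAE v4.0, with causal relation to treatment recorded separately. Dose finding used a 3+3 de-escalation design with 3–6 patients per cohort. DLT was evaluated over the first 21-day cycle and defined as grade ≥4 thrombopenia, grade ≥3 febrile neutropenia, grade ≥4 neutropenia lasting ≥4 days, or grade ≥3 non-hematologic toxicity, with specified exceptions. Follow-up ran until January 2019.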
# [1] = 600 mg BID (N=6), dose limiting toxicity
# [2] = Japanese patients with RET-rearranged NSCLC
smiles,measurement,setting,value
CCc1cc2c(cc1N1CCC(N3CCOCC3)CC1)C(C)(C)c1[nH]c3cc(C#N)ccc3c1C2=O [alectinib],"Constipation, any grade, number [causally related]",600 mg BID (N=6),4 [4]
same,"Constipation, any grade, percent",600 mg BID (N=6),66.7%
same,"Constipation, grade 1–2, number (total)",600 mg BID (N=6),4 [4]
same,"Constipation, grade 1–2, number [causally related]",600 mg BID (N=6),4 [4]
same,"Constipation, grade 3, number",600 mg BID (N=6),0
same,"Constipation, grade 4, number",600 mg BID (N=6),0
same,"Creatine phosphokinase increase, any grade, number (total)",600 mg BID (N=6),2 [2]
same,"Creatine phosphokinase increase, any grade, number [causally related]",600 mg BID (N=6),2 [2]
same,"Creatine phosphokinase increase, any grade, percent",600 mg BID (N=6),33.3%
same,"Creatine phosphokinase increase, grade 1–2, number (total)",600 mg BID (N=6),1[1]
same,"Creatine phosphokinase increase, grade 1–2, number [causally related]",600 mg BID (N=6),1[1]
same,"Creatine phosphokinase increase, grade 4, number",600 mg BID (N=6),0
same,"Creatinine increase, any grade, number (total)",600 mg BID (N=6),2 [2]
same,"Creatinine increase, any grade, number [causally related]",600 mg BID (N=6),2 [2]
same,"Creatinine increase, any grade, percent",600 mg BID (N=6),33.3%
same,"Creatinine increase, grade 1–2, number (total)",600 mg BID (N=6),2[2]
same,"Creatinine increase, grade 1–2, number [causally related]",600 mg BID (N=6),2[2]
same,"Creatinine increase, grade 3, number",600 mg BID (N=6),0
same,"Creatinine increase, grade 4, number",600 mg BID (N=6),0
same,"Dysgeusia, any grade, number (total)",600 mg BID (N=6),2 [2]
same,"Dysgeusia, any grade, number [causally related]",600 mg BID (N=6),2 [2]
same,"Dysgeusia, any grade, percent",600 mg BID (N=6),33.3%
same,"Dysgeusia, grade 1–2, number (total)",600 mg BID (N=6),2 [2]
same,"Dysgeusia, grade 1–2, number [causally related]",600 mg BID (N=6),2 [2]
same,"Dysgeusia, grade 3, number",600 mg BID (N=6),0
same,"Dysgeusia, grade 4, number",600 mg BID (N=6),0
same,"Erythema multiforme, any grade, number (total)",600 mg BID (N=6),1 [1]
same,"Erythema multiforme, any grade, number [causally related]",600 mg BID (N=6),1 [1]
same,"Erythema multiforme, any grade, percent",600 mg BID (N=6),16.7%
same,"Erythema multiforme, grade 1–2, number",600 mg BID (N=6),0
same,"Erythema multiforme, grade 4, number",600 mg BID (N=6),0
same,"Hepatic function abnormal, any grade, number (total)",600 mg BID (N=6),2 [2]
same,"Hepatic function abnormal, any grade, number [causally related]",600 mg BID (N=6),2 [2]
same,"Hepatic function abnormal, any grade, percent",600 mg BID (N=6),33.3%
same,"Hepatic function abnormal, grade 1–2, number (total)",600 mg BID (N=6),1 [1]
same,"Hepatic function abnormal, grade 1–2, number [causally related]",600 mg BID (N=6),1 [1]
same,"Hepatic function abnormal, grade 4, number",600 mg BID (N=6),0
same,"Lymphocyte decrease, any grade, number (total)",600 mg BID (N=6),1 [1]
same,"Lymphocyte decrease, any grade, number [causally related]",600 mg BID (N=6),1 [1]
same,"Lymphocyte decrease, any grade, percent",600 mg BID (N=6),16.7%
same,"Lymphocyte decrease, grade 1–2, number",600 mg BID (N=6),0
same,"Lymphocyte decrease, grade 3, number",600 mg BID (N=6),0
same,"Lymphocyte decrease, grade 4, number (total)",600 mg BID (N=6),1 [1]
same,"Lymphocyte decrease, grade 4, number [causally related]",600 mg BID (N=6),1 [1]
same,"Myalgia, any grade, number (total)",600 mg BID (N=6),3 [3]
same,"Myalgia, any grade, number [causally related]",600 mg BID (N=6),3 [3]
same,"Myalgia, any grade, percent",600 mg BID (N=6),50.0%
same,"Myalgia, grade 1–2, number (total)",600 mg BID (N=6),3 [3]
same,"Myalgia, grade 1–2, number [causally related]",600 mg BID (N=6),3 [3]
same,"Myalgia, grade 3, number",600 mg BID (N=6),0
same,"Myalgia, grade 4, number",600 mg BID (N=6),0
same,"Oedema peripheral, any grade, number (total)",600 mg BID (N=6),2 [2]
same,"Oedema peripheral, any grade, number [causally related]",600 mg BID (N=6),2 [2]
same,"Oedema peripheral, any grade, percent",600 mg BID (N=6),33.3%
same,"Oedema peripheral, grade 1–2, number (total)",600 mg BID (N=6),2 [2]
same,"Oedema peripheral, grade 1–2, number [causally related]",600 mg BID (N=6),2 [2]
same,"Oedema peripheral, grade 3, number",600 mg BID (N=6),0
same,"Oedema peripheral, grade 4, number",600 mg BID (N=6),0
same,"Rash, any grade, number (total)",600 mg BID (N=6),1 [1]
same,"Rash, any grade, number [causally related]",600 mg BID (N=6),1 [1]
same,"Rash, any grade, percent",600 mg BID (N=6),16.7%
same,"Rash, grade 1–2, number",600 mg BID (N=6),0
same,"Rash, grade 4, number",600 mg BID (N=6),0
same,"Thromboembolic event, any grade, number (total)",600 mg BID (N=6),1 [1]
same,"Thromboembolic event, any grade, number [causally related]",600 mg BID (N=6),1 [1]
same,"Thromboembolic event, any grade, percent",600 mg BID (N=6),16.7%
same,"Thromboembolic event, grade 1–2, number",600 mg BID (N=6),0
same,"Thromboembolic event, grade 4, number",600 mg BID (N=6),0
same,"Creatine phosphokinase increase, grade 3, number (total)",[1],1[1]*
same,"Creatine phosphokinase increase, grade 3, number [causally related]",[1],1[1]*
same,"Erythema multiforme, grade 3, number (total)",[1],1 [1]*
same,"Erythema multiforme, grade 3, number [causally related]",[1],1 [1]*
same,"Hepatic function abnormal, grade 3, number (total)",[1],1 [1]*
same,"Hepatic function abnormal, grade 3, number [causally related]",[1],1 [1]*
same,"Rash, grade 3, number (total)",[1],1 [1]*
same,"Rash, grade 3, number [causally related]",[1],1 [1]*
same,"Thromboembolic event, grade 3, number (total)",[1],1 [1]*
same,"Thromboembolic event, grade 3, number [causally related]",[1],1 [1]*
same,patients whose treatment was discontinued due to DLTs,"600 mg BID, out of 6 patients",2
same,MTD (maximum tolerated dose),[2],450 mg BID
same,recommended dose (RD) for phase 2,[2],450 mg BID
same,DLTs observed in case S1-3,"cohort 1, 600 mg BID",grade 3 rash and hepatic function abnormal
same,DLTs observed in case S1-4,"cohort 1, 600 mg BID",grade 3 erythema multiforme and thromboembolic event
same,number of dose-limiting toxicities (DLTs),"phase 1 cohort 1, 600 mg BID, 6 patients",5
same,patients with DLTs,"phase 1 cohort 1, 600 mg BID, of 6 patients",3
same,DLTs,"phase 1 cohort 2, 450 mg BID, 3 patients",no DLTs
same,grade 3 adverse events including pneumonitis,"phase 2, 450 mg BID",4%
